# Reference: ChEMBL document CHEMBL2331336, “Discovery and structure-activity relationship of 1,3-cyclohexyl amide derivatives as novel mGluR5 negative allosteric modulators” (Bioorg Med Chem Lett, 2013)
# Calls of active or inactive are those of the source. The rule behind the calls is not given here.
# Experiments:
# [1] = Plasma concentration in CD-1 mouse at 10 mg/kg, sc at 1 hr; assay type: ADME, organism-based; set-up: dose 10 mg/kg, route subcutaneous
# Procedure, shortened: (§1)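 CD-1 mice (n = 2), 10 mg/kg SC in 20% hydroxypropyl-β-cyclodextrin in water. Brain and plasma sampled at 1 h; averages reported. Quantification limits were 2 ng/g for brain and 2 ng/mL for plasma. Kupp is the ratio of unbound brain to unbound plasma concentration.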
# Liver = assay: Intrinsic clearance in mouse liver microsomes; assay type: ADME, Microsome
# Liver microsomes [2] = assay: Intrinsic clearance in rat liver microsomes; assay type: ADME, Microsome
# Plasma [3] = assay: Fraction unbound in mouse plasma; assay type: ADME, cell-free
# [4] = Ratio of drug uptake in brain to plasma of CD-1 mouse at 10 mg/kg, po at 1 hr; assay type: ADME, organism-based; set-up: dose 10 mg/kg, route oral; settings: read-out: BPR
# [5] = Drug uptake in CD-1 mouse brain at 10 mg/kg, sc at 1 hr; assay type: ADME, organism-based; set-up: dose 10 mg/kg, route subcutaneous; settings: read-out: Drug uptake; procedure, shortened: as §1
# Liver microsomes [6] = assay: Intrinsic clearance in human liver microsomes; assay type: ADME, Microsome; set-up: unit not given here
# Mus musculus = assay: Anxiolytic-like activity in mouse at 30 mg/kg, sc measured after 1 hr by marble burying test; assay type: functional, organism-based; set-up: dose 30 mg/kg
# Procedure, shortened: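 Male CD-1 mice, n = 12 per group, given 3, 10 or 30 mg/kg sc in 20% HPβCD (5 mL/kg); buspirone 10 mg/kg sc in water as positive control. Mice were placed singly in cages for a 30 min session, and marbles buried out of 20 were counted. One-way ANOVA with Dunnett's test.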
# [7] = Fraction unbound in mouse brain; assay type: ADME, tissue-based
# [8] = Ratio of fraction unbound in brain to plasma of CD-1 mouse brain at 10 mg/kg, sc at 1 hr; assay type: ADME, organism-based; set-up: dose 10 mg/kg, route subcutaneous; settings: in vivo; procedure, shortened: as §1
# [9] = Drug uptake in CD-1 mouse brain at 10 mg/kg, po at 1 hr; assay type: ADME, organism-based; set-up: dose 10 mg/kg, route oral; settings: read-out: Drug uptake
# [10] = Plasma concentration in CD-1 mouse at 10 mg/kg, po at 1 hr; assay type: ADME, organism-based; set-up: dose 10 mg/kg, route oral
# [11] = Ratio of drug uptake in brain to plasma of CD-1 mouse at 10 mg/kg, sc at 1 hr; assay type: ADME, organism-based; set-up: dose 10 mg/kg, route subcutaneous; settings: read-out: BPR; procedure, shortened: as §1
# [12] = biological target: T1, Metabotropic glutamate receptor 1 (Rattus norvegicus, UniProt P23385); assay: Agonist activity at rat mGluR1 expressed in HEK293 cells assessed as Ca2+ mobilization by FLIPR assay; assay type: functional, cell-based
# T1 sequence (P23385 whole entry): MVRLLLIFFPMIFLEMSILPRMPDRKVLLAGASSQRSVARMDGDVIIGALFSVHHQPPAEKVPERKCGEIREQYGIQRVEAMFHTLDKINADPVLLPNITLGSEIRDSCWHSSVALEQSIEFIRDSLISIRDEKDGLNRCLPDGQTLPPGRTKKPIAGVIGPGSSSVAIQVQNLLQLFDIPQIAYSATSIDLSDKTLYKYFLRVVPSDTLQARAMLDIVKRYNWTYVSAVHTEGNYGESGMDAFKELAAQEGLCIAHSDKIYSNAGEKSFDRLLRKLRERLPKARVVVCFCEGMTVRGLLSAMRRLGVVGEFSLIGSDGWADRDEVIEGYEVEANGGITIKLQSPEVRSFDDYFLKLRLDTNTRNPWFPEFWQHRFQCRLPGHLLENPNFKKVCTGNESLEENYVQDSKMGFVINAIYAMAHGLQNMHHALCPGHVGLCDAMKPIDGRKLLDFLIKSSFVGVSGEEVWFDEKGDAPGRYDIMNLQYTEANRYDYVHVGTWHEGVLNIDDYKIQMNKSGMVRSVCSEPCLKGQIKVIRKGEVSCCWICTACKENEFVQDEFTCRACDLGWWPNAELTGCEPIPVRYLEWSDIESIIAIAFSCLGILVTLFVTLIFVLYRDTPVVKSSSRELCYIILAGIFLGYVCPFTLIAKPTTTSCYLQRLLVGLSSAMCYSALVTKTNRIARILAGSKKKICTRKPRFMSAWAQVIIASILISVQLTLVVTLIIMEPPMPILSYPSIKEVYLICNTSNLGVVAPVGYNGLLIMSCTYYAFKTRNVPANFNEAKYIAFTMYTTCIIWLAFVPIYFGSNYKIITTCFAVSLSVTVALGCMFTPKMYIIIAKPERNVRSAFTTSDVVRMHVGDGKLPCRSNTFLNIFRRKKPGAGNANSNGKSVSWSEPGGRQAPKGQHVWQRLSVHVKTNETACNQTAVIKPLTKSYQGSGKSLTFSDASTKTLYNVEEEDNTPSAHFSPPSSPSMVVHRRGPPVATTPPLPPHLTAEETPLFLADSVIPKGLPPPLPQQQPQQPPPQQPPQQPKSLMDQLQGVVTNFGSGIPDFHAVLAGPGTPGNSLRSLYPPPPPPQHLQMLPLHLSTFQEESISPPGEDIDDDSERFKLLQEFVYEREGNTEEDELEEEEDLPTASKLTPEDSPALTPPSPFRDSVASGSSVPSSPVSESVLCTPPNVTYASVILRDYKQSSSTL
# Procedure, shortened: (§2)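 Rat mGluR1 stably in HEK293 cells (1.5% calf serum medium), seeded 24 h earlier, Fluo-4 loaded 1 h at 37 °C in HBSS/HEPES pH 7.4 with probenecid. Curves fitted with Hill equation.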
# [13] = biological target: T2, Metabotropic glutamate receptor 5 (Homo sapiens, UniProt P41594); assay: Antagonist activity at human mGluR5 expressed in HEK293 cells assessed as inhibition of Ca2+ mobilization by FLIPR assay; assay type: functional, cell-based
# T2 sequence (P41594 whole entry): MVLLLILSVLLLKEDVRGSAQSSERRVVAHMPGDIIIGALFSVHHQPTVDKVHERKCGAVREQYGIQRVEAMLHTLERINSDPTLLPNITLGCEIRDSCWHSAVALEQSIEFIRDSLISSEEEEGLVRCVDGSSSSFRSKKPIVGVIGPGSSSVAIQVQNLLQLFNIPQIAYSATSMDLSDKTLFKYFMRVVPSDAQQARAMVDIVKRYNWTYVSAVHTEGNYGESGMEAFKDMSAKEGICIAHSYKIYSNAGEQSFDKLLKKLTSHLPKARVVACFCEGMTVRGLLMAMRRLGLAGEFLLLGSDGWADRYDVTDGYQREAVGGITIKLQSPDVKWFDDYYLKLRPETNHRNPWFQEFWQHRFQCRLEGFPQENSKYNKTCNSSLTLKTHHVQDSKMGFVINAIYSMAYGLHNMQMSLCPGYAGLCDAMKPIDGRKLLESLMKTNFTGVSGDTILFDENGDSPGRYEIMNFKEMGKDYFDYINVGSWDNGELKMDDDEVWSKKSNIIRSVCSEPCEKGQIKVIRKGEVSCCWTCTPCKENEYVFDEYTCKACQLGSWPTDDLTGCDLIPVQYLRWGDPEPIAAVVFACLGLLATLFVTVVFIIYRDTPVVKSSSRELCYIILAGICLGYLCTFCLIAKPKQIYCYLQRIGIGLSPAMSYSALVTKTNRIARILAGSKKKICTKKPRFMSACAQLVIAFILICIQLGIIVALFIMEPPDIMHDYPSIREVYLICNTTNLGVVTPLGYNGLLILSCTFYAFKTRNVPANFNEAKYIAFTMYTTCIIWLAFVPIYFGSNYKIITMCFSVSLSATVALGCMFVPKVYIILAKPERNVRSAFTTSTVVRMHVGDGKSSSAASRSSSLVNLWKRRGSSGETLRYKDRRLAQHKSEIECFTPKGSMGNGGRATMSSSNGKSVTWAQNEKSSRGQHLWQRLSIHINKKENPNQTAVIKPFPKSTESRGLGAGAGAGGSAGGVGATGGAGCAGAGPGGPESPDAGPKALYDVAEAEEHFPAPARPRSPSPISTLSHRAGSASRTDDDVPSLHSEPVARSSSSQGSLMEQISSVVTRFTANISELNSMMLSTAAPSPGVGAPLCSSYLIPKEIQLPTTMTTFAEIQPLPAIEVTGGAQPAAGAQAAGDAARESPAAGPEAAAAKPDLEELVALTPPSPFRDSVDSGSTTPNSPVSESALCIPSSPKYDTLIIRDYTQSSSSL
# [14] = biological target: T1, Metabotropic glutamate receptor 1; assay: Antagonist activity at rat mGluR1 expressed in HEK293 cells assessed as inhibition of Ca2+ mobilization by FLIPR assay; assay type: functional, cell-based; procedure, shortened: as §2
# [15] = Ratio of drug uptake in brain to plasma of Sprague-Dawley rat at 10 mg/kg, po at 1 hr; assay type: ADME, organism-based; set-up: dose 10 mg/kg, route oral; settings: read-out: BPR
# [16] = biological target: T2, Metabotropic glutamate receptor 5; assay: Displacement of [3H]-ABP688 from human mGluR5 expressed in HEK293 cells after 60 mins by scintillation counting; assay type: cell-based
# [17] = Drug uptake in Sprague-Dawley rat brain at 10 mg/kg, po at 1 hr; assay type: ADME, organism-based; set-up: dose 10 mg/kg, route oral; settings: read-out: Drug uptake
# [18] = Plasma concentration in Sprague-Dawley rat at 10 mg/kg, po at 1 hr; assay type: ADME, organism-based; set-up: dose 10 mg/kg, route oral
# Rattus norvegicus [19] = assay: Plasma clearance in Sprague-Dawley rat at 1 mg/kg, iv or 2 mg/kg, po relative to hepatic blood flow; assay type: ADME, organism-based; settings: in vivo
# Procedure, shortened: (§3)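 Sprague-Dawley rats (n = 2) dosed in a cross-over design with a 24 h washout: 1 mg/kg IV and 2 mg/kg PO in 20% hydroxypropyl-β-cyclodextrin in water. Rat hepatic blood flow was taken as 20 mL/min.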
# [20] = Partition co-efficient, log D at pH 7.4 of the compound by shake flask method; assay type: physicochemical; settings: buffer
# Plasma [21] = assay: Fraction unbound in rat plasma; assay type: ADME, cell-free
# [22] = Plasma protein binding in human; assay type: ADME, cell-free; settings: read-out: PPB (converted)
# [23] = Plasma clearance in Sprague-Dawley rat at 1 mg/kg, iv or 2 mg/kg, po; assay type: ADME, organism-based; procedure, shortened: as §3
# [24] = Fraction unbound in rat brain; assay type: ADME, tissue-based
# Rattus norvegicus [25] = assay: AUC ( 0 to infinity) in Sprague-Dawley rat at 2 mg/kg, po; assay type: ADME, organism-based, Plasma; set-up: dose 2 mg/kg, route oral, time infinity; settings: in vivo
# Procedure, shortened: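 Sprague-Dawley rats (n = 2), cross-over design with 24 h washout between routes; 2 mg/kg oral in 20% hydroxypropyl-β-cyclodextrin in water; plasma AUC0-inf derived from concentration–time profile.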
# Rattus norvegicus [26] = assay: AUC ( 0 to infinity) in Sprague-Dawley rat at 1 mg/kg, iv; assay type: ADME, organism-based, Plasma; set-up: time infinity, dose 1 mg/kg, route intravenous; settings: in vivo
# Procedure, shortened: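 Sprague-Dawley rats (n = 2), cross-over design with 24 h washout between routes; 1 mg/kg iv in 20% hydroxypropyl-β-cyclodextrin in water; plasma AUC0-inf derived from concentration–time profile.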
# [27] = Volume of distribution at steady state in Sprague-Dawley rat at 1 mg/kg, iv or 2 mg/kg, po; assay type: ADME, organism-based; settings: in vivo, read-out: Vdss; procedure, shortened: as §3
# [28] = Kinetic solubility of the compound in potassium phosphate buffer after 4 hrs; assay type: physicochemical; settings: read-out: Kinetic_solubility
# Procedure, shortened: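 Kinetic solubility: compound from 10 mM DMSO stock diluted into 25 mM potassium phosphate buffer and shaken 4 h. Supernatant analyzed by UPLC with PDA detection at 254 nm.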
# [29] = Cmax in Sprague-Dawley rat at 1 mg/kg, iv or 2 mg/kg, po; assay type: ADME, organism-based; settings: in vivo; procedure, shortened: as §3
# Rattus norvegicus [30] = assay: Bioavailability in Sprague-Dawley rat at 1 mg/kg, iv or 2 mg/kg, po; assay type: ADME, organism-based; settings: in vivo; procedure, shortened: as §3
# [31] = Tmax in Sprague-Dawley rat at 1 mg/kg, iv or 2 mg/kg, po; assay type: ADME, organism-based; settings: in vivo; procedure, shortened: as §3
# [32] = Half life in Sprague-Dawley rat at 1 mg/kg, iv or 2 mg/kg, po; assay type: ADME, organism-based; settings: in vivo; procedure, shortened: as §3
concentration at 1 h [1] [nM],Intrinsic clearance (Liver) [mL/min],Intrinsic clearance (Liver microsomes [2]) [mL/min],Cp(f) (Plasma [3]) [%],concentration at 1 h [5] [nM],Intrinsic clearance (Liver microsomes [6]),fraction unbound [7],Ratio [8],Kp at 1 h [11],EC50 [12] [nM],IC50 [13] [nM],IC50 [14] [nM],Ki [16] [nM],SMILES,other results
1180,12.5,48,0.2,910,13,0.003,1.1,0.8,> 10000,23,> 10000,,Cc1cccc(C(=O)N[C@H]2CCC[C@]3(CN=C(c4cccc(Cl)c4)O3)C2)n1,Kp at 1 h [4]: 0.5; Activity (Mus musculus): Active; concentration at 1 h [9]: 9 nM; concentration at 1 h [10]: 17 nM
1160,8.8,160,0.3,1160,13,0.005,1.6,1,> 10000,115,> 10000,178,O=C(N[C@H]1CCC[C@]2(CN=C(c3cccc(Cl)c3)O2)C1)c1ccccn1,Kp at 1 h [15]: 0.6; concentration at 1 h [17]: 5 nM; concentration at 1 h [18]: 8 nM
500,9,41,11,170,1.1,0.22,0.67,0.34,> 10000,62,> 10000,205,O=C(N[C@@H]1CCC[C@@H](NC(=O)c2ccccn2)C1)c1cccc(Cl)c1,CL (Rattus norvegicus [19]): 85%; logD [20]: 3.2; Cp(f) (Plasma [21]): 14%; fraction unbound [22]: 0.065; clearance [23]: 68.3 mL/min/kg; fraction unbound [24]: 0.13; AUC (Rattus norvegicus [25]): 530 ng·h/mL; AUC (Rattus norvegicus [26]): 260 ng·h/mL; Vd [27]: 3.4 L/kg; solubility kinetic at 4 h [28]: 240 µM; Cmax [29]: 220 ng/mL; bioavailability (Rattus norvegicus [30]): 80%; Tmax [31]: 2 h; half-life [32]: 0.6 h
